ChEMBL document CHEMBL1125305, “Synthesis and antitumor activity of amino derivatives of pyridine-2-carboxaldehyde thiosemicarbazone” (1992)

How the values were obtained:
Mus musculus [1] = organism: Mus musculus; test: Average change in body weight from onset to termination of therapy in mice bearing the L1210 Leukemia(dose 10x2 mg/ kg ); assay type: functional
Method in brief: (§1)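 Female CD2F1 mice carried implanted L1210 leukemia. Drug was given ip in suspension twice daily for 6 consecutive days, beginning 24 h after implantation, with 5–10 mice per group. The value is the average percent body-weight change from onset to termination of therapy.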

Mus musculus [2] = organism: Mus musculus; test: Average survival days at the dose 10x2 mg/ kg in mice bearing the L1210 Leukemia; assay type: functional
Method in brief: (§2)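 CD2F1 female mice with implanted L1210 leukemia; each compound given ip as a suspension, twice daily for 6 consecutive days, starting 24 h after tumor implantation; 5-10 mice per group. Read-out is mean survival time, counting only mice dying before day 60. Body weight change is recorded from onset to end of therapy.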

Mus musculus [3] = organism: Mus musculus; test: Average survival days at the dose 20x2 mg/ kg in mice bearing the L1210 Leukemia; assay type: functional; method in brief: as §2
Mus musculus [4] = organism: Mus musculus; test: Average survival days at the dose 30x2 mg/ kg in mice bearing the L1210 Leukemia; assay type: functional; method in brief: as §2
Mus musculus [5] = organism: Mus musculus; test: Average survival days at the dose 40x2 mg/ kg in mice bearing the L1210 Leukemia; assay type: functional; method in brief: as §2
Mus musculus [6] = organism: Mus musculus; test: Average change in body weight from onset to termination of therapy in mice bearing the L1210 Leukemia(dose 20x2 mg/ kg ); assay type: functional; method in brief: as §1
Mus musculus [7] = organism: Mus musculus; test: Average change in body weight from onset to termination of therapy in mice bearing the L1210 Leukemia(dose 30x2 mg/ kg ); assay type: functional; method in brief: as §1
Mus musculus [8] = organism: Mus musculus; test: Average change in body weight from onset to termination of therapy in mice bearing the L1210 Leukemia(dose 40x2 mg/ kg ); assay type: functional; method in brief: as §1
Mus musculus [9] = organism: Mus musculus; test: Average change in body weight from onset to termination of therapy in mice bearing the L1210 Leukemia(dose 60 mg/ kg ); assay type: functional; conditions: at 60 mg/kg
Method in brief: (§3)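 L1210 leukemia in CD2F1 mice. Drug was given ip as a suspension once daily for 6 consecutive days, starting 24 h after tumor implantation, with 5–10 mice per group. The value is the average body-weight change from onset to termination of therapy, in percent.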

Mus musculus [10] = organism: Mus musculus; test: Effect of compound on mice bearing the L1210 Leukemia expressed as T/C percent treated/control)-dose 20x2 mg/ kg; assay type: functional
Mus musculus [11] = organism: Mus musculus; test: Effect of compound on mice bearing the L1210 Leukemia expressed as T/C percent treated/control)-dose 30x2 mg/ kg; assay type: functional
Mus musculus [12] = organism: Mus musculus; test: Effect of compound on mice bearing the L1210 Leukemia expressed as T/C percent treated/control)-dose 40x2 mg/ kg; assay type: functional
Mus musculus [13] = organism: Mus musculus; test: Effect of compound on mice bearing the L1210 Leukemia expressed as T/C percent treated/control)-dose 60 mg/ kg; assay type: functional; conditions: at 60 mg/kg
Mus musculus [14] = organism: Mus musculus; test: Effect of compound on mice bearing the L1210 Leukemia expressed as T/C percent treated/control)-dose 10x2 mg/ kg; assay type: functional
Mus musculus [15] = organism: Mus musculus; test: Average survival days at the dose 60 mg/ kg in mice bearing the L1210 Leukemia
Mus musculus [16] = organism: Mus musculus; test: Average survival days at the dose 40 mg/ kg in mice bearing the L1210 Leukemia; assay type: functional
Mus musculus [17] = organism: Mus musculus; test: Average change in body weight from onset to termination of therapy in mice bearing the L1210 Leukemia(dose 40 mg/ kg ); assay type: functional; conditions: at 40 mg/kg; method in brief: as §3
Mus musculus [18] = test: Effect of compound on mice bearing the L1210 Leukemia expressed as T/C percent treated/control)-dose 10 mg/kg; assay type: functional
Mus musculus [19] = organism: Mus musculus; test: Average change in body weight from onset to termination of therapy in mice bearing the L1210 Leukemia(dose 15x2 mg/ kg ); assay type: functional; method in brief: as §1
Mus musculus [20] = organism: Mus musculus; test: Average survival days at the dose 15x2 mg/ kg in mice bearing the L1210 Leukemia; assay type: functional; method in brief: as §2
Mus musculus [21] = organism: Mus musculus; test: Average change in body weight from onset to termination of therapy in mice bearing the L1210 Leukemia(dose 20 mg/ kg ); assay type: functional; conditions: at 20 mg/kg; method in brief: as §3
Mus musculus [22] = organism: Mus musculus; test: Effect of compound on mice bearing the L1210 Leukemia expressed as T/C percent treated/control)-dose 15x2 mg/ kg; assay type: functional
Mus musculus [23] = organism: Mus musculus; test: Effect of compound on mice bearing the L1210 Leukemia expressed as T/C percent treated/control)-dose 20 mg/ kg; assay type: functional; conditions: at 20 mg/kg
Mus musculus [24] = organism: Mus musculus; test: Average survival days at the dose 20 mg/ kg in mice bearing the L1210 Leukemia
Mus musculus [25] = organism: Mus musculus; test: Effect of compound on mice bearing the L1210 Leukemia expressed as T/C percent treated/control)-dose 40 mg/ kg; assay type: functional; conditions: at 40 mg/kg
Mus musculus [26] = organism: Mus musculus; test: Average change in body weight from onset to termination of therapy in mice bearing the L1210 Leukemia(dose 10 mg/ kg ); assay type: functional; conditions: at 10 mg/kg; method in brief: as §3

SMILES | Average change in body weight (Mus musculus [1]) | Average survival (Mus musculus [2]) | Average survival (Mus musculus [3]) | Average survival (Mus musculus [4]) | Average change in body weight (Mus musculus [6]) | Average change in body weight (Mus musculus [7]) | T/C (Mus musculus [10]) | T/C (Mus musculus [11]) | T/C (Mus musculus [14]) | Average survival (Mus musculus [16]) | Average change in body weight (Mus musculus [17]) | T/C (Mus musculus [18]) | Average change in body weight (Mus musculus [19]) | Average survival (Mus musculus [20]) | Average change in body weight (Mus musculus [21]) | T/C (Mus musculus [22]) | T/C (Mus musculus [23]) | also measured
Cc1ccnc(/C=N/N=C(/N)S)c1N | 1.4% | 14.8 days | 16.9 days | 17.6 days | -3.8% | -2.4% | 222% | 232% | 195% |  |  |  |  |  |  |  |  | Average survival (Mus musculus [5]): 19.4 days; Average change in body weight (Mus musculus [8]): -8.1%; Average change in body weight (Mus musculus [9]): 2%; T/C (Mus musculus [12]): 255%; T/C (Mus musculus [13]): 190%; Average survival (Mus musculus [15]): 14.9 days
N/C(S)=N/N=C/c1ccc(O)cn1 |  |  |  |  |  |  |  |  |  | 10.4 days | 2% | 133% |  |  |  |  |  | 
N/C(S)=N/N=C/c1ccc(N)cn1 | -3.8% | 17.6 days | 14 days | 6.9 days | -12.3% | -16% | 185% | 91% | 232% |  |  |  | -7.7% | 16.8 days | -2.8% | 221% | 140% | Average survival (Mus musculus [24]): 11 days
Cc1cc(/C=N/N=C(/N)S)ncc1N | 1.4% | 18.6 days | 17.9 days | 14.4 days | -12.1% | -12.4% | 236% | 190% | 245% | 10.8 days |  |  | -7.1% | 21 days | -7% | 276% | 138% | 
NC(=S)N/N=C/c1ncccc1N [TRIAPINE] | -6.4% | 18.7 days | 14.6 days | 7.3 days | -12.4% | -12.8% | 192% | 96% | 246% | 14.6 days | -5.9% |  | -3.3% | 19.8 days |  | 262% |  | T/C (Mus musculus [25]): 187%
Cc1cc(/C=N/N=C(/N)S)ncc1NO |  |  |  |  |  |  |  |  |  | 10.6 days |  | 136% |  |  |  |  |  | Average change in body weight (Mus musculus [26]): -2.7%
